# Results as given in ChEMBL document CHEMBL1125331, “6-Hydroxy-3-n-propyl-2,3,4,5-tetrahydro-1H-3-benzazepine and analogs: new centrally acting 5-HT1A receptor agonists” (J Med Chem, 1992).
# Legend:
# [1] = test system: Rattus norvegicus; test: Effect evaluated in vivo on 5-HTP accumulation in NE-rich hemispheres at a 6.25d ose uM/kg(po); format: functional
# How it was run: (§1)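 Male Sprague-Dawley rats (200–300 g) were pretreated with reserpine 5 mg/kg sc 18 h beforehand. Test drug was given at neutral pH, 5 mL/kg. Aromatic amino acid decarboxylase was blocked with NSD 1015. 5-HTP in the dissected brain region was assayed by HPLC with electrochemical detection.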
# [2] = test system: Rattus norvegicus; test: Effect evaluated in vivo on 5-HTP accumulation in limbic system after subcutaneous administration; format: functional; conditions: sc; how it was run: as §1
# [3] = test system: Rattus norvegicus; test: Effect evaluated in vivo on 5-HTP accumulation in limbic system at a dose 100 umol/kg (p.o.); format: functional
# How it was run: (§2)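 Oral dosing in male Sprague-Dawley rats (200–300 g) pretreated with reserpine 5 mg/kg sc 18 h before. After decarboxylase inhibition with NSD 1015, brain 5-HTP or dopa accumulation (HPLC-electrochemical detection) indexed 5-HT synthesis, DA synthesis (limbic) or NE synthesis (hemispheres, mainly cortex).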
# [4] = test system: Rattus norvegicus; test: Effect evaluated in vivo on 5-HTP accumulation in NE-rich hemispheres at a 12.5 dose uM/kg(sc); format: functional; how it was run: as §1
# [5] = molecular target: D(2) dopamine receptor (Rattus norvegicus, UniProt P61169); test: Inhibitory activity against Dopamine receptor D2 in rats using [3H]spiperone as radioligand
# Chain of D(2) dopamine receptor (P61169 whole entry): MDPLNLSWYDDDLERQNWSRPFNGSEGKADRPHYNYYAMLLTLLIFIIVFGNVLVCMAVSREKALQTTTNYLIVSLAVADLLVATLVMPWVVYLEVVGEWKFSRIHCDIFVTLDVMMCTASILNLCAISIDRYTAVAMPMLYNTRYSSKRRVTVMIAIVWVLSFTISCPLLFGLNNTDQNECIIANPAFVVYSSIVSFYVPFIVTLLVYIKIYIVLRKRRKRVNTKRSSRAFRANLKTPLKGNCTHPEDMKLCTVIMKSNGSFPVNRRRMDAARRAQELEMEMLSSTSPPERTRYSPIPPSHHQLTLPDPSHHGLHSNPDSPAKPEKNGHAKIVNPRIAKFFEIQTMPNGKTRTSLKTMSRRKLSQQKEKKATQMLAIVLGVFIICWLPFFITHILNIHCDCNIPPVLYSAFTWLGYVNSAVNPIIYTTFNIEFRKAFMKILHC
# How it was run: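 Rat striatal membranes in 50 mM potassium phosphate buffer pH 7.4 were incubated with 0.5 nM [3H]spiperone for 10 min at 37 °C. Specific binding was defined with 10 μM 6,7-ADTN.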
# [6] = test system: Rattus norvegicus; test: Effect evaluated in vivo on 5-HTP accumulation in NE-rich hemispheres after subcutaneous administration; format: functional; conditions: sc; how it was run: as §1
# [7] = test system: Rattus norvegicus; test: Effect evaluated in vivo on 5-HTP accumulation in corpus striatum after subcutaneous administration; format: functional; conditions: sc; how it was run: as §1
# [8] = test system: Rattus norvegicus; test: Effect evaluated in vivo on 5-HTP accumulation in limbic system at a dose 6.25 umol/kg (p.o.); format: functional; how it was run: as §2
# [9] = test system: Rattus norvegicus; test: Effect evaluated in vivo on 5-HTP accumulation in NE-rich hemispheres at a 25 dose uM/kg(po); format: functional; how it was run: as §1
# [10] = molecular target: T1, 5-hydroxytryptamine receptor 1A (Rattus norvegicus, UniProt P19327); test: Inhibitory activity against 5-hydroxytryptamine 1A receptor in rats, using [3H]8-OH-DPAT as radioligand
# T1 sequence (P19327 whole entry): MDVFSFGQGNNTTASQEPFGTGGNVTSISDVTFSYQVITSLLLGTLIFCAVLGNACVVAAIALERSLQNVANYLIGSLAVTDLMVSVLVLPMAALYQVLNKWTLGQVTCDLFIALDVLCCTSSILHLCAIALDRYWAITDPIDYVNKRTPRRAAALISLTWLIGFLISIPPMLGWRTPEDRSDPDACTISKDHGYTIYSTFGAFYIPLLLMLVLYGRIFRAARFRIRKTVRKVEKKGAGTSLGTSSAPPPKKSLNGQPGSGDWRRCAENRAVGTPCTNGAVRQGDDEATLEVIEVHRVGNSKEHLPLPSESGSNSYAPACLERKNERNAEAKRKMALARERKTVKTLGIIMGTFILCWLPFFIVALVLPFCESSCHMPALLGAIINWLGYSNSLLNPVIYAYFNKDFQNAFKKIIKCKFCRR
# How it was run: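 Rat whole-brain membranes (minus brainstem and cerebellum) in 50 mM Tris pH 8.0 with 120 mM NaCl, 4 mM CaCl2, 4 mM MgCl2 and 10 μM pargyline. Rapid filtration, then scintillation counting. Nonspecific binding defined with 10 μM 5-HT. IC50 by semi-log plot and linear regression.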
# [11] = test system: Rattus norvegicus; test: Effect evaluated in vivo on 5-HTP accumulation in corpus striatum at a dose 3.1 umol/kg (s.c.); format: functional; how it was run: as §1
# [12] = test system: Rattus norvegicus; test: Effect evaluated in vivo on 5-HTP accumulation in corpus striatum at a dose 12.5 umol/kg (s.c.); format: functional; how it was run: as §1
# [13] = test system: Rattus norvegicus; test: Effect evaluated in vivo on 5-HTP accumulation in NE-rich hemispheres at a 1.56 dose uM/kg(po); format: functional; how it was run: as §1
# [14] = test system: Rattus norvegicus; test: Effect evaluated in vivo on 5-HTP accumulation in limbic system at a dose 25 umol/kg (p.o.); format: functional; how it was run: as §2
# [15] = test system: Rattus norvegicus; test: Effect evaluated in vivo on 5-HTP accumulation in NE-rich hemispheres at a 100 dose uM/kg(po); format: functional; how it was run: as §1
# [16] = test system: Rattus norvegicus; test: Effect evaluated in vivo on 5-HTP accumulation in corpus striatum at a dose 6.25 umol/kg (p.o.); format: functional; how it was run: as §1
# [17] = test system: Rattus norvegicus; test: Effect evaluated in vivo on 5-HTP accumulation in limbic system at a dose 3.1 umol/kg (s.c.); format: functional
# How it was run: (§3)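 Male Sprague-Dawley rats (200–300 g) were pretreated with reserpine 5 mg/kg sc 18 h before. Test compound was given sc at 5 mL/kg in neutral solution. 5-HT synthesis rate was indexed by […] 5-HTP accumulation after decarboxylase inhibition with NSD 1015, measured by HPLC-electrochemical detection. Dose-response used 4–6 dose levels, n = 4.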
# [18] = test system: Rattus norvegicus; test: Effect evaluated in vivo on 5-HTP accumulation in corpus striatum at a dose 1.56 umol/kg (p.o.); format: functional; how it was run: as §1
# [19] = test system: Rattus norvegicus; test: Effect evaluated in vivo on 5-HTP accumulation in corpus striatum after perioral administration; format: functional; how it was run: as §1
# [20] = test system: Rattus norvegicus; test: Effect evaluated in vivo on 5-HTP accumulation in corpus striatum at a dose 50 umol/kg (s.c.); format: functional; how it was run: as §1
# [21] = test system: Rattus norvegicus; test: Effect evaluated in vivo on 5-HTP accumulation in NE-rich hemispheres at a 50 dose uM/kg(sc); format: functional; how it was run: as §1
# [22] = test system: Rattus norvegicus; test: Effect evaluated in vivo on NE synthesis in NE-rich hemispheres at a 0.78 dose uM/kg(sc); format: functional
# How it was run: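 Rats pretreated with reserpine 5 mg/kg sc 18 h before received test compound sc at 5 mL/kg in neutral solution. After decarboxylase inhibition with NSD 1015, dopa accumulation in hemispheres (mainly cortex) was measured by HPLC-electrochemical detection as an index of NE synthesis. Dose-response used 4–6 dose levels, n = 4.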
# [23] = test system: Rattus norvegicus; test: The compound was tested in vivo for locomotor activity in rats at 50 umol/kg after subcutaneous administration; format: functional
# How it was run: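 Male Sprague-Dawley rats received reserpine 5 mg/kg sc in the neck 18 h before testing. Test compound was given sc in the neck (n = 4). Rats were placed singly in photocell motility meters immediately after dosing, and counts were accumulated over 30 min (tests 9 a.m.–1 p.m.). Gross behaviour, including 5-HT syndrome, was observed throughout.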
# [24] = test system: Rattus norvegicus; test: Effect evaluated in vivo on 5-HTP accumulation in limbic system at a dose 12.5 umol/kg (s.c.); format: functional; how it was run: as §3
# [25] = test system: Rattus norvegicus; test: Effect evaluated in vivo on 5-HTP accumulation in limbic system after perioral administration; format: functional; how it was run: as §1
# [26] = test system: Rattus norvegicus; test: Effect evaluated in vivo on 5-HTP accumulation in NE-rich hemispheres at a 3.1 dose uM/kg(sc); format: functional; how it was run: as §1
# [27] = test system: Rattus norvegicus; test: Effect evaluated in vivo on 5-HTP accumulation in limbic system at a dose 0.78 umol/kg (s.c.); format: functional; how it was run: as §1
# [28] = test system: Rattus norvegicus; test: Effect evaluated in vivo on 5-HTP accumulation in limbic system at a dose 1.56 umol/kg (p.o.); format: functional; how it was run: as §2
# [29] = test system: Rattus norvegicus; test: Effect evaluated in vivo on NE synthesis in NE-rich hemispheres after perioral administration; format: functional; how it was run: as §2
# [30] = test system: Rattus norvegicus; test: Effect evaluated in vivo on 5-HTP accumulation in limbic system at a dose 50 umol/kg (s.c.); format: functional; how it was run: as §3
# [31] = test system: Rattus norvegicus; test: Effect evaluated in vivo on 5-HTP accumulation in corpus striatum at a dose 0.78 umol/kg (s.c.); format: functional; how it was run: as §1
# [32] = test system: Rattus norvegicus; test: Effect evaluated in vivo on 5-HTP accumulation in corpus striatum at a dose 100 umol/kg (p.o.); format: functional; how it was run: as §1
# [33] = test system: Rattus norvegicus; test: Effect evaluated in vivo on 5-HTP accumulation in corpus striatum at a dose 25 umol/kg (p.o.); format: functional; how it was run: as §1
smiles,measurement,setting,value
CCCN1CCc2cccc(OC)c2CC1,Control,[1],84%
same,ED50,[2],1.5 µmol/kg
same,Control,[3],47%
same,Control,[4],48%
same,IC50,[5],3.6 µM
same,ED50,[6],1.5 µmol/kg
same,ED50,[7],1 µmol/kg
same,Control,[8],77%
same,Control,[9],58%
same,IC50,[10],0.063 µM
same,Control,[11],53%
same,Control,[12],48%
same,Control,[13],101%
same,Control,[14],58%
same,Control,[15],53%
same,Control,[16],79%
same,Control,[17],48%
same,Control,[18],97%
same,ED50,[19],10 µmol/kg
same,Control,[20],63%
same,Control,[21],58%
same,Control,[22],92%
same,Locomotor activity,[23],197
same,Control,[24],42%
same,ED50,[25],7 µmol/kg
same,Control,[26],47%
same,Control,[27],99%
same,Control,[28],99%
same,ED50,[29],13 µmol/kg
same,Control,[30],61%
same,Control,[31],74%
same,Control,[32],56%
same,Control,[33],65%
